Here are results for eight compounds from ChEMBL document CHEMBL1828519, “Tricyclic thiazolopyrazole derivatives as metabotropic glutamate receptor 4 positive allosteric modulators” (J Med Chem, 2011).

Data set [1] is described as follows: Lipophilicity, log D of the compound at pH 7.4. Format: physicochemical. Particulars: buffer.
Data set [2] can be described thus: Intrinsic clearance in rat microsomes. It counts as ADME, Microsome. A digest of the protocol: (§1)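 Intrinsic clearance measured in rat and human liver microsomes. Hepatic blood flow references given as 20 mL/min for rat and 1.5 L/min for human.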
The target in data set [3] is T1, Metabotropic glutamate receptor 7 (Homo sapiens, UniProt Q14831). Put plainly: Positive allosteric modulation of mGlu7 receptor assessed as potentiation of glutamate-induced calcium mobilization. It counts as functional. A general note: Calcium assays in cells follow changes in intracellular calcium, usually with a dye or a luminescent sensor.
For data set [4], the target named is T2, Metabotropic glutamate receptor 5 (Homo sapiens, UniProt P41594). Put plainly: Positive allosteric modulation of mGlu5 receptor assessed as potentiation of glutamate-induced calcium mobilization. It counts as functional.
T2 sequence (P41594 whole entry): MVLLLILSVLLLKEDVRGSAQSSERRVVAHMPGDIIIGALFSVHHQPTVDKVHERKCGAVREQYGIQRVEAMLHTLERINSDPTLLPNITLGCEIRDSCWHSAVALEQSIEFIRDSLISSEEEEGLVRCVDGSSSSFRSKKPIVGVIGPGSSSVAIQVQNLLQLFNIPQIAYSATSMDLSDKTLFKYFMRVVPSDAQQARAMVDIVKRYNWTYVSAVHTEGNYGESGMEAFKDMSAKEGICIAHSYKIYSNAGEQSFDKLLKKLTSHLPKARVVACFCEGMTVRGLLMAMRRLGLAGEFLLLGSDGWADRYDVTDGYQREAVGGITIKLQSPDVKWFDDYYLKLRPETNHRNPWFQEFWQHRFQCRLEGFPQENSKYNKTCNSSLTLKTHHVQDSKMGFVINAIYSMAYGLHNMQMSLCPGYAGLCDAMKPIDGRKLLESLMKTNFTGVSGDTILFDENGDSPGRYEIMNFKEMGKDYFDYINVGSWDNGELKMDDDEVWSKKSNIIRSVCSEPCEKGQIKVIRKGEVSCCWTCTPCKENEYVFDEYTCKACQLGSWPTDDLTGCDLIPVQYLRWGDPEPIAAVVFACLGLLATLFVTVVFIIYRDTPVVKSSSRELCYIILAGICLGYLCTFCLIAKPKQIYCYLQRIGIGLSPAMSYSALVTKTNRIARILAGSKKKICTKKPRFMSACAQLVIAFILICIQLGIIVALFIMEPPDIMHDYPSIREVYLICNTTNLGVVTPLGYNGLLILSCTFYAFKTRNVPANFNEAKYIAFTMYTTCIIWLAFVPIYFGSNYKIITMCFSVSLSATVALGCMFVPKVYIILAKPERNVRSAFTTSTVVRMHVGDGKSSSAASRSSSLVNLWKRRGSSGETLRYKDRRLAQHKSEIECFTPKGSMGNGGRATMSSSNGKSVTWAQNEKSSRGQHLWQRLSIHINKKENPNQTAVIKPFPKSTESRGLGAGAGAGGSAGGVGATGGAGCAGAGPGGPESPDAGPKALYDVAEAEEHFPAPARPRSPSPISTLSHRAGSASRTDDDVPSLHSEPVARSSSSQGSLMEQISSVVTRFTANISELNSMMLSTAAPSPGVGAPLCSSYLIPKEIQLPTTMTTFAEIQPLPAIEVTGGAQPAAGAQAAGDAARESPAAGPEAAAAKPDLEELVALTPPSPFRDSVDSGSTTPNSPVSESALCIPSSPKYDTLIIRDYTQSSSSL
Data set [5] in a line: Fraction unbound in rat brain. Format: ADME, tissue-based. In short, it runs like this: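 Brain free fraction determined by dialysis of rat brain homogenate.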
A short description of data set [6]: Intrinsic clearance in human microsomes. It counts as ADME, Microsome. A digest of the protocol:
as §1

Data set [7] addresses T3, Metabotropic glutamate receptor 1 (Homo sapiens, UniProt Q13255). Put plainly: Positive allosteric modulation of mGlu1 receptor assessed as potentiation of glutamate-induced calcium mobilization. Format: functional.
Data set [8] can be described thus: Apparent permeability of the compound by PAMPA assay. Format: ADME. In short, it runs like this: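 Passive permeability measured in a PAMPA assay.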
(In PAMPA a lipid-coated filter parts donor from acceptor wells.)

Data set [9] has as its target T4, Metabotropic glutamate receptor 3 (Homo sapiens, UniProt Q14832). Put plainly: Positive allosteric modulation of mGlu3 receptor assessed as potentiation of glutamate-induced calcium mobilization. Format: functional.
Data set [10] is described as follows: Kinetic solubility of the compound at pH 1.5 at room temperature. Particulars: buffer, read-out: Kinetic_solubility. Format: physicochemical. In short, it runs like this: (§2)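 Kinetic solubility measured from DMSO stock solutions at room temperature. Assay run at the pH named in each line.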
The nature of data set [11]: Drug uptake in Sprague-Dawley rat brain at 10 mg/kg, po after 1 hr. Particulars: read-out: Drug uptake. Format: ADME, organism-based. Details: dose 10 mg/kg, route oral. A digest of the protocol: (§3)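 Sprague-Dawley rats given 10 mg/kg orally as a suspension in 20% aqueous hydroxypropyl-β-cyclodextrin. Plasma and brain levels taken at 1 h post-dose. Brain/plasma ratio derived from these levels.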

In data set [12] the target is T5, Metabotropic glutamate receptor 2 (Homo sapiens, UniProt Q14416). Kind of data set: Negative allosteric modulation of mGlu2 receptor.
T5 sequence (Q14416 whole entry): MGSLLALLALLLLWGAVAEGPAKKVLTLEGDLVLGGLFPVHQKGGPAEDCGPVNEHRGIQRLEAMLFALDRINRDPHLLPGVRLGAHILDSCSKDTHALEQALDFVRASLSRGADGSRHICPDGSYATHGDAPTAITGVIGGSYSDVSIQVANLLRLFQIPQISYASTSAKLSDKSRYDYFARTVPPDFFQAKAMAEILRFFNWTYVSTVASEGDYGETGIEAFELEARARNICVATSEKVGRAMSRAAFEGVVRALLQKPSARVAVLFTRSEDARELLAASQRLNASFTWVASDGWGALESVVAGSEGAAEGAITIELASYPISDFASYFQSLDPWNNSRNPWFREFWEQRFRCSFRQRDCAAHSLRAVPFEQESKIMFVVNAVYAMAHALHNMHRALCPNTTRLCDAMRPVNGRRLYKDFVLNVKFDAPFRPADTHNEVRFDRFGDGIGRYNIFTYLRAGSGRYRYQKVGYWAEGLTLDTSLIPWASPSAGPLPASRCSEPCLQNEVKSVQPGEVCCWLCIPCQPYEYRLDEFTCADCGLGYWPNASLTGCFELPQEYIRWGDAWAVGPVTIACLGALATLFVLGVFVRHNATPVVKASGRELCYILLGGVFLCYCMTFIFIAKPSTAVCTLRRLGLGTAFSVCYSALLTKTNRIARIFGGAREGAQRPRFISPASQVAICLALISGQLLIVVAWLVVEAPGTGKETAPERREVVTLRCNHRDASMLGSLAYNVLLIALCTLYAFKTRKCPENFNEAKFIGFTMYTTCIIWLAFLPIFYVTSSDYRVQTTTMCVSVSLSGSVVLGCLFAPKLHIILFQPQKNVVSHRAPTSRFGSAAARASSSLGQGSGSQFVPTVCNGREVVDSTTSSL
The target in data set [13] is T6, Metabotropic glutamate receptor 4 (Homo sapiens, UniProt Q14833). Kind of data set: Positive allosteric modulation of human mGlu4 receptor expressed in BHK cells assessed as potentiation of glutamate-induced calcium mobilization after 1 hr by FLIPR assay. Format: functional, cell-based. A digest of the protocol: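 Stable BHK line co-expressing human mGlu4 and murine Gα15, plated on poly-D-lysine 24 h ahead. Cells loaded 1 h at 37 °C, 5% CO2 with Calcium 3 dye in HBSS/20 mM HEPES pH 7.4, 0.1% BSA, 2.5 mM probenecid. Test agent added with an EC20 glutamate challenge. Peak fluorescence change read by FLIPR and fitted to the Hill equation. At least two independent runs in duplicate, means reported.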
T6 sequence (Q14833 whole entry): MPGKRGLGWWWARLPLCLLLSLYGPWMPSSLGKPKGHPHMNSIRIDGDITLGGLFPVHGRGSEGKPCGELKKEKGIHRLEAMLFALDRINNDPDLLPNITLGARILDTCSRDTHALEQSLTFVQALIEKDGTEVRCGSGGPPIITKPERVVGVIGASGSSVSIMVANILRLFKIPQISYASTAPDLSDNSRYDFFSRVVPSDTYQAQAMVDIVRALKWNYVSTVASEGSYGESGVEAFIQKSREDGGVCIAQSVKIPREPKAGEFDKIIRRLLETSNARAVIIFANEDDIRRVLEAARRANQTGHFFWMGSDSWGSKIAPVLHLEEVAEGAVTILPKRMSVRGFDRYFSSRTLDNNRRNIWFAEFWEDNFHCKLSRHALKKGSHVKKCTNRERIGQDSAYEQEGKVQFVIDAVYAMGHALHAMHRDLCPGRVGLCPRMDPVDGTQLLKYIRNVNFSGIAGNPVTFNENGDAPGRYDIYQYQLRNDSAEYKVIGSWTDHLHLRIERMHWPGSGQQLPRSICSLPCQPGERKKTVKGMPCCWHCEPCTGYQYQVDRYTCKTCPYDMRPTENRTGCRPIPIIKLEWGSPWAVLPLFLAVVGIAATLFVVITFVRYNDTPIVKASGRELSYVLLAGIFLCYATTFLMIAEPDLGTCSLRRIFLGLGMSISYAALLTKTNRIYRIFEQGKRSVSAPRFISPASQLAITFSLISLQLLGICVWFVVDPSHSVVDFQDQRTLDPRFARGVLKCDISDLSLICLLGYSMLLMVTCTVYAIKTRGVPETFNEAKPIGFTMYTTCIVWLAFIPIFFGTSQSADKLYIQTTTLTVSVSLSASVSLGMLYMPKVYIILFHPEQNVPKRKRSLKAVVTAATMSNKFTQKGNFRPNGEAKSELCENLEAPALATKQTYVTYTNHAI

The subject of data set [14] is P-gp (MDR1). Kind of data set: Apparent permeability from basolateral to apical side of dog MDCK cells expressing human MDR1 by P-gp substrate assay. It counts as ADME, cell-based, Canis lupus familiaris. A digest of the protocol: (§4)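 MDCK cells transfected with human MDR1, used as a P-gp substrate assay. Permeability measured in both directions, apical-to-basolateral and basolateral-to-apical. The efflux ratio is taken as B→A over A→B.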

Data set [15] can be described thus: Plasma protein binding in rat. Format: ADME, cell-free. Particulars: read-out: PPB (converted).
Data set [16] has as its target T1, Metabotropic glutamate receptor 7. Kind of data set: Negative allosteric modulation of mGlu7 receptor.
Data set [17] concerns P-gp (MDR1). Put plainly: Apparent permeability from apical to basolateral side of dog MDCK cells expressing human MDR1 by P-gp substrate assay. It counts as ADME, cell-based, Canis lupus familiaris. In short, it runs like this:
as §4

Data set [18] in a line: Kinetic solubility of the compound at pH 7.4 at room temperature. Format: physicochemical. The settings on record: buffer, read-out: Kinetic_solubility. A digest of the protocol:
as §2

The target in data set [19] is T4, Metabotropic glutamate receptor 3. Kind of data set: Negative allosteric modulation of mGlu3 receptor.
For data set [20], the target named is T3, Metabotropic glutamate receptor 1. Put plainly: Negative allosteric modulation of mGlu1 receptor.
A short description of data set [21]: Plasma concentration in Sprague-Dawley rat at 10 mg/kg, po after 1 hr. It counts as ADME, organism-based. Details: dose 10 mg/kg, route oral. A digest of the protocol: as §3
Data set [22] in a line: Plasma protein binding in human. Format: ADME, cell-free. The settings on record: read-out: PPB (converted).
In data set [23] the target is T2, Metabotropic glutamate receptor 5. Put plainly: Negative allosteric modulation of mGlu5 receptor.
In data set [24] the target is T5, Metabotropic glutamate receptor 2. Put plainly: Positive allosteric modulation of mGlu2 receptor assessed as potentiation of glutamate-induced calcium mobilization. It counts as functional.
The nature of data set [25]: Fraction unbound in rat plasma. Format: ADME, cell-free.
Data set [26] in a line: Ratio of drug level in brain to plasma of Sprague-Dawley rat at 10 mg/kg, po after 1 hr. Details: dose 10 mg/kg, route oral. Particulars: read-out: BPR. It counts as ADME, organism-based. In short, it runs like this:
as §3

Data set [27] in a line: Fraction unbound in human plasma. Format: ADME, cell-free.
Data set [28] has as its target T6, Metabotropic glutamate receptor 4. Put plainly: Positive allosteric modulation of human mGlu4 receptor expressed in BHK cells assessed as potentiation of glutamate-induced response after 1 hr by FLIPR assay relative to glutamate. Format: cell-based. A digest of the protocol: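 BHK cells stably co-expressing human mGlu4 and murine G-protein […], grown in DMEM at 37 °C, 5% CO₂. Cells seeded 24 h before assay, then loaded with Calcium 3 no-wash dye in HBSS/HEPES pH 7.4 with 0.1% BSA and 2.5 mM probenecid for 1 h at 37 °C. FLIPR calcium read after stimulation with EC₂₀ glutamate plus compound. Emax is percent of maximal glutamate response. Mean of ≥2 independent duplicate experiments.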

The nature of data set [29]: Drug uptake in Sprague-Dawley rat cerebrospinal fluid at 10 mg/kg, sc after 1 hr.

≈ marks a conversion by molar mass, not a printed value.

T3 sequence (Q13255 whole entry): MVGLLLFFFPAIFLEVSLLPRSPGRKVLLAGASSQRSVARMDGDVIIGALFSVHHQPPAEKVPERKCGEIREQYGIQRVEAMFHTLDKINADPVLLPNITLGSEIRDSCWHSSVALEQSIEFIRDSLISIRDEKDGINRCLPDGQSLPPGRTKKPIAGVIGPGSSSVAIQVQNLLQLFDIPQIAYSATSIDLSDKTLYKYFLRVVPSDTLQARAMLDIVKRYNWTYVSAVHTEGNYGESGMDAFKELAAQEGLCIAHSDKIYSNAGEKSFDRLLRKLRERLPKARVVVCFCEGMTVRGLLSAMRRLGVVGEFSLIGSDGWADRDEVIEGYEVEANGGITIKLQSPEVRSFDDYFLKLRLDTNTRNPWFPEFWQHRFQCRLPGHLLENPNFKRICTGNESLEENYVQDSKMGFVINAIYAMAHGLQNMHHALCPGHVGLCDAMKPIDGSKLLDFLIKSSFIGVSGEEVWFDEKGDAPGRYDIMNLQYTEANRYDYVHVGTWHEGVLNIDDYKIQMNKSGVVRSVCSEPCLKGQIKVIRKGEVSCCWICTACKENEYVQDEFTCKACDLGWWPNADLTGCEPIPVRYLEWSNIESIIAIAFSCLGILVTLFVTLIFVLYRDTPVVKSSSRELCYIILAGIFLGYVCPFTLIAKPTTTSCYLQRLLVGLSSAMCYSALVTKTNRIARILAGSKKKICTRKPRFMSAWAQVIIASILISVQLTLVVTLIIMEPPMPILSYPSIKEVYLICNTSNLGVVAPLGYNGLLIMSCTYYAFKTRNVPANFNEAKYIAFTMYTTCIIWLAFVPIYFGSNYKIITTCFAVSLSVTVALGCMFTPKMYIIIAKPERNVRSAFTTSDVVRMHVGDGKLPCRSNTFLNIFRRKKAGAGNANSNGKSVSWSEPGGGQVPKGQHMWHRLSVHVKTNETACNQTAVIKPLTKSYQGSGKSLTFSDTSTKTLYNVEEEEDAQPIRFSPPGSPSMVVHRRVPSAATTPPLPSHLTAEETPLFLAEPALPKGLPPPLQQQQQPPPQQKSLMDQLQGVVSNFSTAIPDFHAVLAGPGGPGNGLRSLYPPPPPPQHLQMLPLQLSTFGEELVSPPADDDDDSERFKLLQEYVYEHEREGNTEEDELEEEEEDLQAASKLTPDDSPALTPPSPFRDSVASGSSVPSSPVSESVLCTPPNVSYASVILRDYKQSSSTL
T4 sequence (Q14832 whole entry): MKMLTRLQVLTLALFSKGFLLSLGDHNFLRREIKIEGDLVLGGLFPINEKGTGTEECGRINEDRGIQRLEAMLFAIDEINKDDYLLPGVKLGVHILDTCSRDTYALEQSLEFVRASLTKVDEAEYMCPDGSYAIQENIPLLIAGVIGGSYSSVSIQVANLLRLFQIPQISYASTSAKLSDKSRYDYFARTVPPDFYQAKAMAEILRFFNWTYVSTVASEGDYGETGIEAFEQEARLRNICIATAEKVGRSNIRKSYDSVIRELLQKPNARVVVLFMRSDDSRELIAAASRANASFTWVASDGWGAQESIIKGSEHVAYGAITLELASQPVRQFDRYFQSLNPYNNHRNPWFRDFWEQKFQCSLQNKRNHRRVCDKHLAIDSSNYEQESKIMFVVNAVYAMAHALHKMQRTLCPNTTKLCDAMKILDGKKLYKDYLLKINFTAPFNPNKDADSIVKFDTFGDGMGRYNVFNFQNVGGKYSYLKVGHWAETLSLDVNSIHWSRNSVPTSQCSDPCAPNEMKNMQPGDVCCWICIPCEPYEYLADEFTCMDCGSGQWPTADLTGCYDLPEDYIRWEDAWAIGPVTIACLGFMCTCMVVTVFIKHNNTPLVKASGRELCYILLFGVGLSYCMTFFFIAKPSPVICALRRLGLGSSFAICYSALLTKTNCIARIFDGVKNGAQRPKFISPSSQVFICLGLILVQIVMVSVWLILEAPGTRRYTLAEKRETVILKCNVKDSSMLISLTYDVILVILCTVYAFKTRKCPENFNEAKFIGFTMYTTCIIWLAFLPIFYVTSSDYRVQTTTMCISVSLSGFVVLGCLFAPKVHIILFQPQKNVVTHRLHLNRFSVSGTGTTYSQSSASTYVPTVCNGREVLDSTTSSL

The term logD denotes the decadic logarithm of the distribution of all forms, ionised or not, between an organic phase and buffer at a given pH. Broadly, the EC50 is the concentration needed to bring the measured effect to its halfway point. As a reminder, the Papp is the rate of passage across a membrane or cell layer, normalised by area and donor concentration. In general, IC50 refers to the concentration needed to halve the response being measured. A high value points to lower potency. One may read the Papp B→A as the apparent permeability from the basolateral to the apical side of a cell layer. A word on the Papp A→B: it is how fast a substance crosses the layer from the apical side. As to `c1ccc(Nc2nc3c(s2)CCCc2[nH]ncc2-3)nc1`, the logD in data set [1] worked out at 5. Further, the CL is 36 mL/min in data set [2] and 10 L/min in [6]. In addition, the concentration giving a half-maximal response (EC50) in data set [3] is more than 10 µM; in data set [4], more than 10 µM; in [7] it was more than 10 µM; in data set [9], more than 10 µM; in [13] it was 9 nM; in data set [24], more than 10 µM. Further, the fraction unbound in data set [5] was 0.0043; in [15], 0.011; in data set [22], 0.006; in data set [25], 0.011. Moreover, in data set [8], the Papp turned out to be 9.4 ×10⁻⁶ cm/s. Also, the solubility kinetic turned out to be 240 µM (≈ 68 µg/mL) in data set [10] and 1.2 µM (≈ 0.34 µg/mL) in data set [18]. In addition, the concentration at 1 h in [11] was 200 ng/g; in [21] it was 259 ng/mL. Further, the half-inhibitory concentration (IC50) in data set [12], in data set [16], in data set [19], in data set [20] and in [23] was more than 10 µM in each case. Also, the basolateral-to-apical permeability (Papp B→A) in data set [14] came to 13 ×10⁻⁶ cm/s. In addition, in [17], the Papp A→B amounted to 24 ×10⁻⁶ cm/s. In data set [26], the Kp at 1 h amounted to 0.8.
In general, Emax refers to the size of the effect at its maximum, as opposed to the concentration needed. `c1ccc(Nc2nc(-c3cn[nH]c3)cs2)nc1` yielded a logD in data set [1] of 3.1. Moreover, the CL in data set [2] was 61 mL/min; in data set [6] it was 11 L/min. Also, the fraction unbound in [5] amounted to 0.014; in data set [27], 0.035; in data set [25], 0.092. Also, the apparent permeability coefficient (Papp) in data set [8] turned out to be 32.9 ×10⁻⁶ cm/s. Also, the figures for the solubility kinetic in data set [10] and in [18] were 220 µM (≈ 53.5 µg/mL) and 120 µM (≈ 29.2 µg/mL), respectively. Besides, the figures for the concentration at 1 h in [11], in [21] and in [29] were 744 ng/g, 766 ng/mL and 52 ng/mL, respectively. The concentration giving a half-maximal response (EC50) in data set [13] was determined as 410 nM. Further, in [28], the Emax amounted to 72%. Also, the Kp at 1 h in [26] was 1.
In the case of `c1cnc(Nc2nc3c(s2)CCc2[nH]ncc2-3)nc1`, the CL in data set [2] turned out to be 42 mL/min; in data set [6], 4.4 L/min. The apparent permeability (Papp) in data set [8] is 3.4 ×10⁻⁶ cm/s. The concentration giving a half-maximal response (EC50) in [13] worked out at 65 nM. Also, the fraction unbound in data set [15] is 0.105; in data set [22], 0.036. Also, the solubility kinetic in data set [18] is 20 µM (≈ 5.41 µg/mL).
Regarding `Cc1cccc(Nc2nc3c(s2)CCc2[nH]ncc2-3)n1`, the CL in [2] stood at 400 mL/min; in data set [6], 48 L/min. In addition, the Papp in [8] was found to be 2 ×10⁻⁶ cm/s. Besides, the EC50 in [13] was found to be 910 nM. The solubility kinetic in data set [18] is 2.9 µM (≈ 0.822 µg/mL).
As to `c1ccc(Nc2nc3c(s2)CCc2[nH]ncc2-3)nc1`, the logD in [1] came out at 4. Further, the CL in data set [2] was 37 mL/min; in [6] it was 5.6 L/min. In addition, the half-maximal effective concentration (EC50) in data set [3] is more than 10 µM; in [4] it was more than 10 µM; in data set [7], more than 10 µM; in data set [9], more than 10 µM; in data set [13] it was 220 nM; in data set [24] it was more than 10 µM. Moreover, the fraction unbound was 0.0043 in data set [5], 0.023 in data set [15], 0.008 in [22] and 0.023 in [25]. In addition, the apparent permeability coefficient (Papp) in [8] stood at 3 ×10⁻⁶ cm/s. Moreover, the solubility kinetic in [10] amounted to 220 µM (≈ 59.3 µg/mL); in data set [18], 0.1 µM (≈ 0.0269 µg/mL). Moreover, the results for the concentration at 1 h in data set [11] and in data set [21] were 517 ng/g and 987 ng/mL, respectively. In addition, the IC50 in [12], in data set [16], in data set [19], in [20] and in data set [23] was more than 10 µM throughout. In data set [14], the Papp B→A was found to be 7.7 ×10⁻⁶ cm/s. Besides, the apical-to-basolateral permeability (Papp A→B) in data set [17] came to 22 ×10⁻⁶ cm/s. Moreover, the Kp at 1 h in data set [26] is 0.5.
Turning to `c1cnc(Nc2nc3c(s2)CCCc2[nH]ncc2-3)nc1`, the logD in data set [1] was 3.8. For the same compound, the CL in data set [2] was determined as 92 mL/min; in data set [6] it was 9 L/min. Also, the EC50 is more than 10 µM in data set [3]; more than 10 µM in data set [4]; more than 10 µM in [7]; more than 10 µM in data set [9]; 7 nM in [13]; more than 10 µM in data set [24]. Also, the fraction unbound in [5] is 0.016; in data set [15], 0.006; in data set [22], 0.031; in [25], 0.006. Besides, the apparent permeability coefficient (Papp) in data set [8] was 1.5 ×10⁻⁶ cm/s. In addition, the solubility kinetic in data set [10] is 100 µM (≈ 28.4 µg/mL); in [18], 3 µM (≈ 0.853 µg/mL). The concentration at 1 h stood at 3.1 ng/g in [11] and 0.7 ng/mL in [21]. Besides, the IC50 in [12], in [16], in [19], in data set [20] and in data set [23] was more than 10 µM in each case. Moreover, the basolateral-to-apical permeability (Papp B→A) in [14] was determined as 21 ×10⁻⁶ cm/s. For the same compound, in [17], the apparent permeability from apical to basolateral (Papp A→B) worked out at 33 ×10⁻⁶ cm/s.
As to `Cc1ccnc(Nc2nc3c(s2)CCc2n[nH]cc2-3)c1`, in [8], the Papp amounted to 12.4 ×10⁻⁶ cm/s. The EC50 in [13] is more than 10000 nM. Further, the solubility kinetic in data set [18] was 9 µM (≈ 2.55 µg/mL). In data set [28], the maximum response (Emax) was determined as 11%.
On the same counts, the results for `COCCOc1cccc(Nc2nc3c(s2)CCCc2n[nH]cc2-3)n1` are 0.1 ×10⁻⁶ cm/s, 390 nM, 0.1 µM (≈ 0.0357 µg/mL) and 90%.
